Source: PubChem
ANO1 block: TMEM16A chloride channel inhibitors, primary screen, cell-based, HTS. HEK293 TMEM16A/YFP iodide influx fluorescence, ionomycin. normalized B-score (activity score, 25-100; higher = stronger inhibition) at 10 µM. 310,000 compounds, 1.2% hits;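 active means ratio plate-corrected score three or more library SD toward inhibition, starting fluorescence score within five deviations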;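 further: score derived from kinetic fluorescence span divided by baseline fluorescence per well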
Target sequence (Q8BHY3 whole entry, looked up): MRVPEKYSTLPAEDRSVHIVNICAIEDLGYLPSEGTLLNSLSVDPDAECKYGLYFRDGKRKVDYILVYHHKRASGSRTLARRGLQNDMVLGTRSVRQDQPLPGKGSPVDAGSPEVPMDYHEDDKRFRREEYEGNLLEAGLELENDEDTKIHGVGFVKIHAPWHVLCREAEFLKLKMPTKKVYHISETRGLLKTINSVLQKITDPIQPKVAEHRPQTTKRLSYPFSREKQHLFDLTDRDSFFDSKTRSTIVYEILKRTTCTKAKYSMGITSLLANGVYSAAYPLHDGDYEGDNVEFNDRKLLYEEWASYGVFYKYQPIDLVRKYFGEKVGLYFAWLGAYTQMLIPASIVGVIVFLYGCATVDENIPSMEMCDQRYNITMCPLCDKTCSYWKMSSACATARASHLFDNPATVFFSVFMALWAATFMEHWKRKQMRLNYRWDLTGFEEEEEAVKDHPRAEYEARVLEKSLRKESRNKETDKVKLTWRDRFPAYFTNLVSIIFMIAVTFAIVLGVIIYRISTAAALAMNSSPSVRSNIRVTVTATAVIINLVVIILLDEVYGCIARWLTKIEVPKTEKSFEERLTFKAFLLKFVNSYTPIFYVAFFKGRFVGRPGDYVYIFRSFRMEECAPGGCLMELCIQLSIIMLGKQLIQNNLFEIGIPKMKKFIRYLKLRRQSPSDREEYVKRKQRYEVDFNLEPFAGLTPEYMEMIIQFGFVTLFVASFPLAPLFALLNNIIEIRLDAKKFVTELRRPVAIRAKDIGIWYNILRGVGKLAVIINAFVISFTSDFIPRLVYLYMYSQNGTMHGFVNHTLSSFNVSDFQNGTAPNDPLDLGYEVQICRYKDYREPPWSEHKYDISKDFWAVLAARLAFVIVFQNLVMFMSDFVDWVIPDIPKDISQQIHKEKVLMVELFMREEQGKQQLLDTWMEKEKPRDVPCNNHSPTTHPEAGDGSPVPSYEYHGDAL
TAAR1 agonist: human TAAR1 agonists, primary screen, Fluo-8 calcium fluorescence, CHO RD-HGA16 cells | Trace amine-associated receptor 1 (Homo sapiens), Q96RJ0 | vehicle wells 0%, saturating PEA agonist 100% | activation, % at 3 µM | 360,000 compounds, 0.99% hits;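 active means activation above the mean activation of all test compounds in the run plus 3 SD, cut at about 38% in these data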
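System: CHO RD-HGA16 cells carrying human TAAR1 plus Gα16; Incubation: 17-24 h seeding, 75 min 37 °C dye, 30 min RT; Measured by: Fluo-8 fluorescence, 5 s baseline then 140 s kinetic read; Control set: DMSO and PEA EC100; Replication: single well for each compound.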
CRFBP-R2 block: antagonists of CRF-BP/CRF-R2 complex, primary screen, cell-based, HEK293, calcium dye fluorescence, uHTS. inhibition, % at 11.8 µM. CRF-induced calcium fluorescence. 350,000 compounds, 0.59% hits;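 active means inhibition of the ligand-induced calcium signal above about 50% at the single tested concentration, limit read from the data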
TMEM16A act: TMEM16A chloride channel activators or potentiators, primary screen, cell-based, HTS; HEK293 TMEM16A/YFP-H148Q/I152L, iodide quench fluorescence; stronger effect = lower value; Anoctamin-1 (Mus musculus), Q8BHY3; B-score at 10 µM; 340,000 compounds, 0.3% hits; AID 623877, 2012;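 active means fluorescence-ratio B-score plate-corrected deviation score at least 3 library SD below zero, with starting fluorescence score within 5 deviations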;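 further: channel opened by trigger with iodide after compound preincubation; score built on the fluorescence ratio of max minus min over baseline; more negative score means more quench and so TMEM16A activation or potentiation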
TAAR1 antagonist: human TAAR1 antagonists, primary screen, Fluo-8 calcium fluorescence, CHO RD-HGA16 cells. Trace amine-associated receptor 1 (Homo sapiens), Q96RJ0. antagonist. inhibition, % at 3 µM. 360,000 compounds, 1.5% hits. AID 624466, 2012;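 active means inhibition above a per-plate cutoff, the mean inhibition of test compounds on that plate plus 3 SD, cut at about 49% in these data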
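Test system: hTAAR1-expressing CHO RD-HGA16 cells, Gα16-coupled; Probe or stimulus: EC80 β-phenethylamine stimulus; Compound dosing: single nominal final test compound concentration of 3 µM; Timing: 140 s kinetic read after compound, 140 s after agonist; Signal: Fluo-8 calcium-sensitive fluorescence; Measure: % inhibition of agonist calcium response; Controls: DMSO and EC80 PEA controls.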
CRFR2-BP ag: agonists of CRF-BP/CRF-R2 complex, primary screen, cell-based, HEK293, calcium dye fluorescence, uHTS. CRF-binding protein / CRF receptor 2 complex (human). activation, % at 13.2 µM. AID 588473, 2011. calcium dye fluorescence (FLIPR); percent of saturating CRF peptide response. 350,000 compounds, 0.46% hits;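 active means activation of at least 50%, plus an integration ratio under a set limit after plate pattern correction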
TAAR1 ag confirm: human TAAR1 agonists, retest of hits, confirmation, Fluo-8 calcium fluorescence, CHO RD-HGA16 cells; shares compounds with TAAR1 agonist; scaled: DMSO 0%, maximal phenethylamine 100%; activation, % at 3 µM; 2,400 compounds, 82% hits; AID 651783, 2012;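 active means activation above a cutoff set at the run's mean compound activation plus 3 SD, cut at about 39% in these data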
Ga16 nonsel ag: nonselective calcium mobilization agonists, CHO-Ga16 cells, counter-screen for hTAAR1 agonist project, cell-based, fluorescence, CHO-Ga16 parental line; shares compounds with TAAR1 agonist; Fluo-8 calcium fluorescence; normalized to maximal ATP response, DMSO zero; activation, % at 3 µM; 2,400 compounds, 50% hits;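 active means activation above the run cutoff, the mean activation over all tested wells plus 3 SD, cut at about 12% in these data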
TAAR1 desensitize: TAAR1 desensitization by agonist hits, confirmation, counter-screen for TAAR1 agonist project, cell-based, fluorescence, tachyphylaxis; shares compounds with TAAR1 agonist; CHO RD-HGA16 hTAAR1, Fluo-8 calcium, beta-PEA response inhibition; inhibition, % at 3 µM; 2,400 compounds, 46% hits;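 active means inhibition above the run cutoff, the mean inhibition of all test compounds plus 3 SD, cut at about 49% in these data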;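 further: beta-PEA stimulus applied at its EC80; loss of beta-PEA calcium signal after compound pretreatment read as receptor desensitization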
Ga16 antag count: inhibition of ATP-evoked calcium response in CHO-Ga16 cells, counter-screen for TAAR1 agonist project, cell-based, fluorescence; 2,400 compounds, 39% hits; AID 651952, 2012; shares compounds with TAAR1 agonist; inhibition, % at 3 µM; CHO-Ga16 ATP-induced calcium, Fluo-8 fluorescence;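 active means inhibition above the plate's mean compound inhibition plus 3 SD, computed per plate, cut at about 22% in these data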
Hits are given with their value; 0 = inactive; - = not tested or not shown. Rows were chosen to be rich in hits. Some 3.9% of all compounds tested hit in one or more screens of this group.

SMILES	ANO1 block	TAAR1 agonist	CRFBP-R2 block	TMEM16A act	TAAR1 antagonist	CRFR2-BP ag	TAAR1 ag confirm	Ga16 nonsel ag	TAAR1 desensitize	Ga16 antag count
COc1ccc(NC(=O)CSc2ccc3nnc(-c4cccnc4)n3n2)cc1OC	0	0	0	0	0	0	-	-	-	-
COc1ccccc1CCNC(=O)C(=O)NCC1CCCN1S(=O)(=O)c1ccccc1 (stereo unspecified)	0	49	0	0	59	0	72	0	65	31
COc1ccc(C(=O)NCCS(=O)(=O)NCCc2ccccc2)cc1	0	47.9	0	0	0	0	71.6	0	0	0
O=C(O)C1CCCCC1C(=O)NCCc1ccccc1 (stereo unspecified)	0	97.5	0	0	85.8	0	106.2	0	91.7	0
COc1cc2c(cc1OC)CN(C1CC(=O)N(c3c(C)cccc3C)C1=O)CC2 (stereo unspecified)	0	0	0	0	0	0	-	-	-	-
CN1CCN(C2=Cc3ccccc3Sc3cc(F)ccc32)CC1	0	0	0	0	0	0	-	-	-	-
Nc1c(-c2n[nH]c(=S)n2-c2ccc(Cl)cc2Cl)cnn1-c1ccccc1	0	96.6	0	0	0	0	72.8	44.1	0	28.4
NC(Cc1ccc(Cl)cc1)c1csc(Nc2cc(NCCCO)ncn2)n1 (stereo unspecified)	-	0	-	-	0	-	-	-	-	-
CCCCCCc1cc2cc(-c3nnc(-c4ccccc4O)o3)c(=O)oc2cc1O	0	48.3	0	0	0	231.9	48.4	46.4	59.4	60.3
COCCCOc1cc(NCc2ccccc2)c2ncn(C(C)C)c2c1	-	0	0	0	0	0	-	-	-	-
CC1CCCC/C1=N\NC(=S)NCCc1ccccc1 (stereo unspecified)	0	56.5	0	0	0	0	44.6	0	0	0
CCNC(=S)NNC(=O)c1cc(-c2cccc(C)c2)nc2ccccc12	0	0	0	0	0	0	-	-	-	-
COc1ccc(/C(C)=N/NC(=O)c2nnn(-c3nonc3N)c2-c2ccccc2)cc1	0	123.4	0	0	0	0	102.8	63.3	0	0
COc1cccc(/C=C(\C)C(=O)c2c(C)cc(C)[nH]c2=O)c1OC	0	0	0	0	0	0	-	-	-	-
O=C(NCCc1ccccc1Cl)[C@@H]1CCCN1C(=O)[C@@H](NS(=O)(=O)c1ccc(F)cc1F)c1ccccc1	-	41	-	-	55	-	57	0	69	0
CC(C)(Cc1ccc(O)cc1)NC(=O)SCc1ccccc1	0	0	0	0	0	0	-	-	-	-
COc1ccc(/C=C/C(=O)Nc2ccccc2C(F)(F)F)cc1	0	48	0	0	0	0	0	0	0	0
CC(Cc1cccnc1)NC(=O)c1cc(COc2ccc(F)cc2Cl)on1 (stereo unspecified)	0	0	0	0	0	0	-	-	-	-
CN(c1cccnc1)c1ccc(NC(=O)Cc2cn(Cc3ccccc3)c3ccccc23)cc1Br	-	0	-	-	0	-	-	-	-	-
CC(=O)c1ccc(S(=O)(=O)N2CCN(CCOc3ccc(Br)cc3)CC2)cc1	-	0	0	0	0	0	-	-	-	-
O=C(/C=C/c1ccc(O)c([N+](=O)[O-])c1)c1ccc2ccccc2c1	0	65.7	0	0	0	0	0	38.0	0	0
CCc1cnc(Nc2nc(C(N)Cc3ccc(Cl)cc3)cs2)nc1 (stereo unspecified)	-	51.2	-	-	0	-	70.1	31.8	0	28.0
CN(/N=C/c1ccc(Cl)cc1)c1ncc(Cl)cc1C(F)(F)F	0	0	0	0	0	0	-	-	-	-
COc1ccc(Cl)cc1NC(=O)C(C)Sc1nnc(C2CC2)n1C1CC1 (stereo unspecified)	-	0	0	0	0	0	-	-	-	-
COc1ccc(S(=O)(=O)N2CCCC2CNC(=O)C(=O)NCCc2ccccc2)cc1 (stereo unspecified)	0	92	0	0	97	0	87	0	87	30
SMILES	ANO1 block	TAAR1 agonist	CRFBP-R2 block	TMEM16A act	TAAR1 antagonist	CRFR2-BP ag	TAAR1 ag confirm	Ga16 nonsel ag	TAAR1 desensitize	Ga16 antag count
O=C(NCCS(=O)(=O)NCCc1ccccc1)c1ccc2c(c1)OCO2	0	-	0	0	-	0	-	0	-	0
Cc1ccc(NC(=O)COc2cccc3ccc(C)nc23)c(Br)c1	0	86.8	0	0	89.5	0	0	0	0	22.0
COC(=O)CC1SC(=O)NC1=Nc1ccc(O)cc1 (stereo unspecified)	0	0	0	0	0	0	-	-	-	-
CCN(CC)C(=O)Oc1nnc(SC(C)C)n1-c1ccc(Cl)c(Cl)c1	0	44.9	0	0	0	0	0	13.9	0	0
O=C(COC(=O)c1ccc(Cl)cc1)NC1CCCCCC1	-	42	0	0	0	0	0	0	0	0
C=CCNCCCOc1ccc(C(C)(C)c2ccccc2)cc1	0	60.8	0	0	0	0	89.7	25.3	63.6	0
C[C@H](NC(=O)c1nc[nH]c1C(=O)N1CCN(C(=O)OC(C)(C)C)CC1)C(=O)OC(C)(C)C	0	0	0	0	0	0	-	-	-	-
CCCCOc1ccc(C(=O)Nc2ccc(N3CCN(C)CC3)cc2)cc1	0	48	0	0	0	0	68	0	68	0
COc1ccc(OC)c(NC(=O)N2CCc3ccccc3C2)c1	0	44	0	0	0	0	57	0	0	0
CN(C)S(=O)(=O)c1ccc(-c2ccccc2)cc1	0	0	0	0	0	0	-	-	-	-
